From the EternaBench riboswitch data come the findings set out here.

For this data set, the system named is MS2 coat protein. Put plainly: apparent Kd, MS2 coat protein; higher = weaker binding; RNA-MaP array; theophylline 2 mM where present. A digest of the protocol: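 Designs were transcribed by stalled E. coli RNA polymerase on Illumina sequencing-chip clusters. They were titrated with SNAP-549-labelled MS2 coat protein from 0.7 or 1.5 nM, doubling to 3 µM, in 100 mM Tris-HCl pH 7.5, 80 mM KCl, 4 mM MgCl2, BSA, DTT, yeast tRNA and Tween-20, without and then with constant ligand. The apparent Kd is the median of filtered per-cluster fits after normalisation of green signal to red-channel RNA signal and control-cluster median Fmax.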

The mark [1] stands for this setting: designed as: ON switch for theophylline, no ligand.
Setting [2] is: ligand present: theophylline, designed as: ON switch for theophylline.
Where [3] appears, read: designed as: OFF switch for theophylline, no ligand.
Setting [4] is: ligand present: theophylline, designed as: OFF switch for theophylline.

The term apparent Kd denotes a dissociation constant that holds for the conditions of the assay. Consider “UGGCAGGAGUGAUCCUCCUGCCAAGGUGAUACCAGCAUCGAAAGAUGCCCUUGGCAGCACCAACAUGAGGAUCACCCAUGUAAUA”, for which the “apparent Kd” value reads like this: under setting [1], 108 nM; under setting [2], 47.9 nM.
As for “GAAAGAUGAGGCGGCAGUACCGAUGUCGAUACCAGCAUGAACAAAUGCCCUUGGCAGCGACAUGAGGAUCACCCAUGUAUCUGCG”, the “apparent Kd” value under setting [3] was 11.3 nM and the “apparent Kd” value under setting [4] is 127 nM.
In the same order, the values of “CUCUUCCGGAAGGAUACCAGCUACAUGAGGAUCACCCAUGUAGGAGCGGGUUUCUAAUGUAGCCCUUGGCAGCCUUAGCCCGUCG” are 17.6 nM and 60.7 nM.
In the same order, the values of “UUAUUUAUAAUGGAUACCAGUAUAAUGGCCGCAAAUCCUGACAUGAGGAUCACCCAUGUAUGCCCUUGGCAGCUGUUAUGGGUUU” are 41.1 nM and 57.6 nM.
Take “GAUAGUUGAUGGGAUACCAGCCUACACAUGAGGAUCACCCAUGUGAUUCGUGUACGACUGGGCCCUUGGCAGCCCAUAUUGUGUA”: the “apparent Kd” value reads like this: under setting [1], 107 nM; under setting [2], 55.1 nM.
Turning to “AGCGACAUGCAUGAUACCAGCUACAUGAGGAUCACCCAUGUACGUCAGUAAUGACUGUGUAGCCCUUGGCAGCAUAGAGCAUGUA”, the “apparent Kd” value reads like this: under setting [3], 17.5 nM; under setting [4], 44.5 nM.
The corresponding values for “UGCGUACAUGAGGAUCACCCAUGUAUAGAUACCAGUCACCCAUGUGGCCCUUGGCAGCUAACAUGAGGAUCACUACAUGAGGAUC” are 34.5 nM and 141 nM.
“AGACAUGAGGAUCACCCAUGUAGCAUGGAUACCAGAUGUAGAUUUAUCCCUUGGCAGCUGUGGUAAAGUGAUGCAUUGCUCCUAG”: the “apparent Kd” value by setting is: under setting [3], 37.8 nM; under setting [4], 42.2 nM.
For “GAUGAACAUACUGAUACCAGUGUACUGACAUGAGGAUCACCCAUGUUGGGUUUUGUUGUACACCCUUGGCAGCAGAAUGUUUAUC”, the “apparent Kd” value is 72.2 nM under setting [3] and 78.9 nM under setting [4].
Take “UUUAUGGAGCUUUUAUUUACGAUUUCUGAUACCAGUGUUUCAUUUCACCCUUGGCAGCAGUGACAUGAGGAUCACCCAUGUAAUA”: the “apparent Kd” value worked out at 28 nM under setting [1] and 22.3 nM under setting [2].
Take “ACAUGAGGAUCACCCAUGUGCCGUCUUGAUACCAGACCCGAAGUAGUCCCUUGGCAGCAACUACGUGACGGUCGCGCAUGUGUAG”: the “apparent Kd” value reads like this: under setting [3], 19.8 nM; under setting [4], 28.7 nM.
Consider “CUUGUCGUAACUGAUACCAGUGUACUGACAUGAGGAUCACCCAUGUUGGGUUUUGUUGUACACCCUUGGCAGCAGAAUCGAUAAG”, for which the “apparent Kd” value was 73.8 nM under setting [3] and 121 nM under setting [4].
As for “GCUGGGUGCGCAAGGACCUGGCGUUGCGAUACCAGCACGGUAACGUGCCCUUGGCAGCGCACAUGAGGAUCACCCAUGUGGUGCG”, the “apparent Kd” value under setting [3] was 24.6 nM and the “apparent Kd” value under setting [4] came out at 329 nM.
For the sequence “ACAUGAGGAUCACCCAUGUAAAUCCUCGAUACCAGCCAAAGGAGAGGCCCUUGGCAGCGGAAAGGCCGGGUAUAAAUGUCCGGCC”, the “apparent Kd” value turned out to be 134 nM under setting [1] and 126 nM under setting [2].
For “AGACAUGUAAGAUAAUUGACUUUUACAGAUACCAGACUGUCUAAUGUCCCUUGGCAGCUGCAUUACAUGAGGAUCACCCAUGUUA”, the “apparent Kd” value reads like this: under setting [3], 19.2 nM; under setting [4], 17.9 nM.
On to “ACAUGAGGAUCACCCAUGUUCCUCUUUGAUACCAGUGAGUUGUUUCGCCCUUGGCAGCGAGUUUUUUUUUUUUUGUUUUGUUUGG”, for which the “apparent Kd” value reads like this: under setting [3], 274 nM; under setting [4], 390 nM.
Consider “GUUAUAUUAAUUGAUACCAGCGAGAAAACAUGAGGAUCACCCAUGUUCGCCCAUGUUAAGCGCCCUUGGCAGCAAUUUUAUUAGC”, for which the “apparent Kd” value by setting is: under setting [3], 30.6 nM; under setting [4], 91.6 nM.
In the same order, the values of “AGACAUGAGGAUCACCCAUGUAGCAUGGAUACCAGAUGUAGAUUAGUCCCUUGGCAGCUGUGGUAAAGUGAUGCAUUGCUCCUAG” are 49.2 nM and 47.4 nM.
The corresponding values for “GUAUGGAAACAUACUAGGGUAUCGUGAGAUACCAGUACAGAAAUGUACCCUUGGCAGCUCGCGCAUACAUGAGGAUCACCCAUGU” are 18.8 nM and 29.3 nM.
Turning to “ACAUGAGGAUCACCCAUGUCAGGGCACGAUACCAGCUGAUCCGAUGGCCCUUGGCAGCGUGACGUGUGGUCAUGAGGAUCACCCG”, the “apparent Kd” value under setting [1] came out at 189 nM and the “apparent Kd” value under setting [2] came to 156 nM.
Take “UGUAACAUGAGGAUCACCCAUGUGAGUGAUACCAGACUAGUAUUAGUCCCUUGGCAGCACGUUGGGCGAGUGUAUAGUCUAUGCG”: the “apparent Kd” value by setting is: under setting [1], 112 nM; under setting [2], 110 nM.
As for “ACAUGUCUUAUAGAUACCAGACAGGACAUGAGGAUCACCCAUGUAAUGUAUACAUGCAGAGUCCCUUGGCAGCUAAGGUCAUAGA”, the “apparent Kd” value was 77.6 nM under setting [1] and 66.3 nM under setting [2].
For the sequence “CCUAGCACACAUGAUACCAGCGACAUGAGGAUCACCCAUGUACGGCGUGUAUCGCAAGGUUGCCCUUGGCAGCAUGAUAGUGCUG”, the “apparent Kd” value came out at 14.4 nM under setting [3] and 182 nM under setting [4].
For the sequence “ACCAUGUAAUCAGAUACCAGACAUCUUUUAAAUCAUAUUACAUGAGGAUCACCCAUGUUGGUCCCUUGGCAGCUGAAAUAUUUCA”, the “apparent Kd” value was found to be 356 nM under setting [1] and 109 nM under setting [2].
Consider “AGUAAUCUAACAGAUACCAGACGGUAUAUAACAUGAGGAUCACCCAUGUCUUGGGUGUACGUCCCUUGGCAGCUGAAAAUGAUAA”, for which the “apparent Kd” value under setting [1] stood at 567 nM and the “apparent Kd” value under setting [2] was 383 nM.
For “ACAUGAGGAUCACCCAUGUUCCUCAUUGAUACCAGUGAAUUUAGACGCCCUUGGCAGCGAGUUUUUUAAGAAGAAGUUUUUUUUU”, the “apparent Kd” value is, setting by setting: under setting [3], 421 nM; under setting [4], 1110 nM.
In the same order, the values of “GAAACGUAGGUGGAGCGGUGAAAUGGCGAUACCAGCGUGGAAACAUGCCCUUGGCAGCGUUAGAACAUGAGGAUCACCCAUGUUU” are 13.3 nM and 58.2 nM.
Consider “UAAAACAUGAGGAUCACCCAUGUAAAUGAUACCAGAGUGAUGAUCCUCCCUUGGCAGCAUAACGCUGAUUGAUUACAAUCAGCGA”, for which the “apparent Kd” value amounted to 95.9 nM under setting [1] and 267 nM under setting [2].
For the sequence “UUUAAAAUAACAGAUACCAGCGUGUUAUAAAACAUGAGGAUCACCCAUGUAGUGAUCAAGCGCCCUUGGCAGCUGGUAUUUUAGG”, the “apparent Kd” value by setting is: under setting [1], 151 nM; under setting [2], 167 nM.
In the case of “GAGCUGAUGUAGAGCCUUUAGUUCUGAGAUACCAGUACAGAAAUGUACCCUUGGCAGCUCAGCUUUACAUGAGGAUCACCCAUGU”, the “apparent Kd” value reads like this: under setting [3], 19 nM; under setting [4], 23.7 nM.
For the sequence “AGUACACGAACUGAUACCAGCCGGACAUGAGGAUCACCCAUGUCCUACCUCUGUUCGGUUGGCCCUUGGCAGCAGUUCGUGUACA”, the “apparent Kd” value under setting [1] worked out at 81.6 nM and the “apparent Kd” value under setting [2] amounted to 121 nM.
For “ACGACGCAUAGUGAUACCAGUAGAACAUGAGGAUCACCCAUGUCUGUGGCGCUCCGCCUCUGCCCUUGGCAGCACUAUGCGUCAG”, the “apparent Kd” value under setting [1] was 12.4 nM and the “apparent Kd” value under setting [2] turned out to be 18.6 nM.
Turning to “UUCAAAGGGAACGGUGCUGGUAACAGAGAUACCAGAGUAAUAAUACUCCCUUGGCAGCUCAUAACAUGAGGAUCACCCAUGUAAU”, the “apparent Kd” value under setting [3] amounted to 13.4 nM and the “apparent Kd” value under setting [4] was 16.6 nM.
As for “GAUCUUGCGGGCGCCCGCAAGGUUGCGGAUACCAGCGAGAUUAAUCGCCCUUGGCAGCCGAACAUGAGGAUCACCCAUGUCGGAC”, the “apparent Kd” value under setting [1] is 9.62 nM and the “apparent Kd” value under setting [2] turned out to be 15.3 nM.
In the case of “UCGACAGUGAACGAUACCAGCGUCACGUGGCCGGUGGUCACAUGAGGAUCACCCAUGUAACGCCCUUGGCAGCGUGCACGUAUCA”, the “apparent Kd” value under setting [3] was 20.6 nM and the “apparent Kd” value under setting [4] amounted to 182 nM.
Take “AUAUUAGACCUGGAUACCAGCGACAUGAGGAUCACCCAUGUAUGUGCAUCUGCCAUGAUAUGCCCUUGGCAGCCACCGAGGUCGU”: the “apparent Kd” value is, setting by setting: under setting [3], 11.4 nM; under setting [4], 19.1 nM.
Regarding “AGCACAUGAGGAUCACCCAUGUGAGGUGAUACCAGUGAGAAGAAGCACCCUUGGCAGCACUUGGGUACAUGAGGAUCACCCAUGU”, the “apparent Kd” value is, setting by setting: under setting [3], 58.9 nM; under setting [4], 169 nM.
For “AACAUCUGGCGUGAUACCAGCCACAUGAGGAUCACCCAUGUCAACACUCGCAAUUGCGACGGCCCUUGGCAGCACGCAUCCUCAG”, the “apparent Kd” value under setting [1] amounted to 64 nM and the “apparent Kd” value under setting [2] was 12.1 nM.
For the sequence “UAUAUAUGGAUGGAUACCAGCAGAGAAAACGUUUAUCCUAACAUGAGGAUCACCCAUGUAUGCCCUUGGCAGCUGUUUAUAUAUA”, the “apparent Kd” value under setting [3] worked out at 26.6 nM and the “apparent Kd” value under setting [4] was found to be 29.1 nM.
Consider “GAUGAACUAUUUGAUACCAGACUACAUGAGGAUCACCCAUGUGAGUUUCCUCCUCUGCCAGUCCCUUGGCAGCAAAUAGUUUAUC”, for which the “apparent Kd” value was 56.5 nM under setting [3] and 148 nM under setting [4].
In the case of “UUUACAUGAGGAUCACCCAUGUGCCAUGAUACCAGACAUGAAAAUGUCCCUUGGCAGCAUGAAUGAUUCAUAGGAUAAUUAUGGG”, the “apparent Kd” value came to 99.2 nM under setting [1] and 98.8 nM under setting [2].
The corresponding values for “UCCUCAUGGCAUGAUACCAGACCUAACAUGAGGAUCACCCAUGUAUCAGGCAAUUGUUACGUCCCUUGGCAGCAUGUAUGCCGAC” are 70.2 nM and 138 nM.
Turning to “AACCGAGGCUAUCCUCUCCGCCUAUGUGAUACCAGAAUAAUUUUAUUCCCUUGGCAGCAUGACAUGAGGAUCACCCAUGUCUCUU”, the “apparent Kd” value under setting [1] amounted to 17.6 nM and the “apparent Kd” value under setting [2] is 20.3 nM.
In the same order, the values of “CCCAACAGUGAUGCCGGUGUUGGUGGUGAUACCAGCGUCUUAUGGCGCCCUUGGCAGCACCAACAUGAGGAUCACCCAUGUGAAA” are 55.2 nM and 409 nM.
With “UAUAUUGUGAUGGAUACCAGCAGAGAAAACGUUUAUCCUAACAUGAGGAUCACCCAUGUAUGCCCUUGGCAGCUGUUGUGAUAUA”, the “apparent Kd” value runs as follows: under setting [3], 71.4 nM; under setting [4], 46.9 nM.
With “AUUGCGAGUGAGUCGUGUAACGAUUCAGAUACCAGGCAUUUCGUUGUCCCUUGGCAGCUGUCUUACAUGAGGAUCACCCAUGUUA”, the “apparent Kd” value runs as follows: under setting [3], 52.3 nM; under setting [4], 106 nM.
